The record followed here is ChEMBL document CHEMBL2046351, “Discovery of cyclic sulfone hydroxyethylamines as potent and selective β-site APP-cleaving enzyme 1 (BACE1) inhibitors: structure-based design and in vivo reduction of amyloid β-peptides” (J Med Chem, 2012).

A value given as a limit tells only on which side of the number the result lay.

The test system of one data set is Mus musculus. As to the kind of experiment: Antialzheimer activity in APP51/16 transgenic mouse expressing human APP51/16Npa and mouse Thy1 assessed as reduction in amyloid beta (1 to 40) reduction at 180 umol/kg, po measured 4 hrs post dosing. It counts as functional. Also on record: scale not given: the % may be the effect or the level left.
Conditions: not given
An outline of the steps: (§1)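 Hemizygous APP51/16 mice (human APP751 wild-type under murine Thy-1 cassette, C57BL/6 background) gavaged (10 mL/kg), decapitated at 4 h. Forebrain homogenized in TBS with protease inhibitors, 1% TX-100 extract, spun 100000 rpm 30 min 4 °C. Aβ40 by 6E10 electrochemiluminescence immunoassay against spiked nontransgenic extract standards; C99 by APP-C8 western blot, densitometry. Two-tailed Student's t test versus vehicle.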
As for `CC(C)(C)c1cccc(CN[C@H]2CS(=O)(=O)C[C@@H](Cc3cc(F)c(N)c(OCC(F)F)c3)[C@@H]2O)c1`, the Activity is reported as 18%.
Still for that read-out and setting: to `CCOc1cc(C[C@@H]2CS(=O)(=O)C[C@H](NCc3cccc(C(C)(C)C)c3)[C@H]2O)cc(F)c1N` belongs 34%.
As for `COC[C@@H](Oc1cc(C[C@@H]2CS(=O)(=O)C[C@H](NCc3cccc(C(C)(C)C)c3)[C@H]2O)cc(F)c1N)C(F)(F)F`, the Activity worked out at 31%.

A further data set concerns Mus musculus. The data set can be described thus: Antialzheimer activity in APP51/16 transgenic mouse expressing human APP51/16Npa and mouse Thy1 assessed as reduction in brain C99 level reduction at 180 umol/kg, po measured 4 hrs post dosing. Also on record: scale not given: the % may be the effect or the level left.
Conditions: not given
It counts as functional. An outline of the steps: as §1
Regarding `CC(C)(C)c1cccc(CN[C@H]2CS(=O)(=O)C[C@@H](Cc3cc(F)c(N)c(OCC(F)F)c3)[C@@H]2O)c1`, the Activity is listed as 32%.
As for `CCOc1cc(C[C@@H]2CS(=O)(=O)C[C@H](NCc3cccc(C(C)(C)C)c3)[C@H]2O)cc(F)c1N`, the Activity is on record as 54%.
The same measure, in the same setting: then `COC[C@@H](Oc1cc(C[C@@H]2CS(=O)(=O)C[C@H](NCc3cccc(C(C)(C)C)c3)[C@H]2O)cc(F)c1N)C(F)(F)F`, with 48%.

The species named for the next data set is Homo sapiens. The data set can be described thus: Selectivity index, ratio of IC50 for human recombinant CatD to IC50 for human recombinant BACE1.
Conditions: not given
In the case of `CC(C)(C)c1cccc(CN[C@H]2CS(=O)(=O)C[C@@H](Cc3cc(F)c(N)c(OCC(F)F)c3)[C@@H]2O)c1`, the Ratio IC50 is over 100.
On the same count and under the same terms, to `CCOc1cc(C[C@@H]2CS(=O)(=O)C[C@H](NCc3cccc(C(C)(C)C)c3)[C@H]2O)cc(F)c1N` belongs 40; to `CCCOc1cc(C[C@@H]2CS(=O)(=O)C[C@H](NCc3cccc(C(C)(C)C)c3)[C@H]2O)ccc1N`, over 100.
Still for that read-out and setting: then `CC(C)(C)c1cccc(CN[C@H]2CS(=O)(=O)C[C@@H](Cc3ccc(N)c(F)c3)[C@@H]2O)c1`, with 5; and `CCc1cc(C[C@@H]2CS(=O)(=O)C[C@H](NCc3cccc(C(C)(C)C)c3)[C@H]2O)cc(F)c1NC(C)=O`, with over 100.
As for `CC(C)(C)c1cccc(CN[C@H]2CS(=O)(=O)C[C@@H](Cc3cc(F)c(N)c(Br)c3)[C@@H]2O)c1`, the Ratio IC50 turned out to be 5.

Another data set deals with Brain. As to the kind of experiment: Drug uptake in APP51/16 transgenic mouse brain at 180 umol/kg, po measured 4 hrs post dosing by LC/MS/MS analysis. It counts as ADME, organism-based. The conditions noted are these: in vivo. An outline of the steps: (§2)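 APP51/16 transgenic mice given oral gavage (10 mL/kg); blood and forebrain taken at 4 h postdose. Blood extracted by acetonitrile precipitation; brain homogenized in water, then acetonitrile-precipitated. LC-MS/MS quantitation against weighted linear calibration of analyte/internal standard area ratio.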
Regarding `CC(C)(C)c1cccc(CN[C@H]2CS(=O)(=O)C[C@@H](Cc3cc(F)c(N)c(OCC(F)F)c3)[C@@H]2O)c1`, the Drug uptake stood at 2.1 nmol/g.
On to `CCOc1cc(C[C@@H]2CS(=O)(=O)C[C@H](NCc3cccc(C(C)(C)C)c3)[C@H]2O)cc(F)c1N`, for which the Drug uptake stood at 3.1 nmol/g.
`COC[C@@H](Oc1cc(C[C@@H]2CS(=O)(=O)C[C@H](NCc3cccc(C(C)(C)C)c3)[C@H]2O)cc(F)c1N)C(F)(F)F` registered a Drug uptake of 1.9 nmol/g.

In the next data set the test system is MDR1 (human). The data set can be described thus: Apparent permeability across MDCK cells expressing human MDR1 at 5 uM after 2 hrs by LC-MS analysis. It counts as ADME, cell-based, Canis lupus familiaris. The conditions noted are these: dog. An outline of the steps:
(§3)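 MDCK cells retrovirally transduced with human MDR1, seeded on transwells ≥3 days; bidirectional transport at 5 μM, 2 h, 37 °C, LC/MS quantitation. Papp = (dQ/dt)/(A·C0), A 0.11 cm2; ER = Papp B>A / Papp A>B. Means of at least three experiments.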
In the case of `CC(C)(C)c1cccc(CN[C@H]2CS(=O)(=O)C[C@@H](Cc3cc(F)c(N)c(OCC(F)F)c3)[C@@H]2O)c1`, the Papp (in general, a coefficient for how fast a substance crosses the barrier) at 2 h, 5 µM worked out at 22 ×10⁻⁶ cm/s.
For `CCOc1cc(C[C@@H]2CS(=O)(=O)C[C@H](NCc3cccc(C(C)(C)C)c3)[C@H]2O)cc(F)c1N`, the Papp at 2 h, 5 µM came out at 18 ×10⁻⁶ cm/s.
Still for that read-out and setting: then `CCCOc1cc(C[C@@H]2CS(=O)(=O)C[C@H](NCc3cccc(C(C)(C)C)c3)[C@H]2O)ccc1N`, with 7 ×10⁻⁶ cm/s; and `CC(C)(C)Cc1cc(CN[C@H]2CS(=O)(=O)C[C@@H](Cc3cc(F)c(N)c(OC(C(F)(F)F)C(F)(F)F)c3)[C@@H]2O)no1`, with 20 ×10⁻⁶ cm/s.
As for `COC[C@@H](Oc1cc(C[C@@H]2CS(=O)(=O)C[C@H](NCc3cccc(C(C)(C)C)c3)[C@H]2O)cc(F)c1N)C(F)(F)F`, the Papp at 2 h, 5 µM is 13 ×10⁻⁶ cm/s.
As to `CC(C)(C)c1cccc(CN[C@H]2CS(=O)(=O)C[C@@H](Cc3ccc(N)c(F)c3)[C@@H]2O)c1`, the Papp at 2 h, 5 µM came to 21 ×10⁻⁶ cm/s.
For the compound `CCc1cc(C[C@@H]2CS(=O)(=O)C[C@H](NCc3cccc(C(C)(C)C)c3)[C@H]2O)cc(F)c1NC(C)=O`, the Papp at 2 h, 5 µM is 17 ×10⁻⁶ cm/s.
`CC(C)(C)c1cccc(CN[C@H]2CS(=O)(=O)C[C@@H](Cc3cc(F)c(N)c(Br)c3)[C@@H]2O)c1`: the Papp at 2 h, 5 µM stood at 13 ×10⁻⁶ cm/s.

In a further data set the target is Cathepsin D (Homo sapiens, UniProt P07339). As to the kind of experiment: Inhibition of human recombinant CatD using Mca-GKPILFFRLK(DNP)-dR-NH2 as substrate after 1 hr by fluorescence analysis.
Sequence of Cathepsin D (P07339 65-162 limits assumed): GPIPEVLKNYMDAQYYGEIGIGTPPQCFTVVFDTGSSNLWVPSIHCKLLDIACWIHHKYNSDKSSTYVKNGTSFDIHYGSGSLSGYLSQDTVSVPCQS
Sequence of Cathepsin D (P07339 169-412 limits assumed): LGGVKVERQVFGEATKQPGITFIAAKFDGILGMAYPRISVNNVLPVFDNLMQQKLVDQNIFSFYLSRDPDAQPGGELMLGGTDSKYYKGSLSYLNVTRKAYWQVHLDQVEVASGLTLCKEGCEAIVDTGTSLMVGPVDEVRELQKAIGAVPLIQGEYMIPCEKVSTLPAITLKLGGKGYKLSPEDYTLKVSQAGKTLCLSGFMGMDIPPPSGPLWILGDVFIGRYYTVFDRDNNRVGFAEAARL
Conditions: not given
As for `CC(C)(C)c1cccc(CN[C@H]2CS(=O)(=O)C[C@@H](Cc3cc(F)c(N)c(OCC(F)F)c3)[C@@H]2O)c1`, the IC50 (in general, the concentration needed to halve the response being measured) came to 680 nM.
Same read-out and setting: then `CCOc1cc(C[C@@H]2CS(=O)(=O)C[C@H](NCc3cccc(C(C)(C)C)c3)[C@H]2O)cc(F)c1N`, with 1030 nM; and `CCCOc1cc(C[C@@H]2CS(=O)(=O)C[C@H](NCc3cccc(C(C)(C)C)c3)[C@H]2O)ccc1N`, with 5200 nM.
Same read-out and setting: to `CC(C)(C)Cc1cc(CN[C@H]2CS(=O)(=O)C[C@@H](Cc3cc(F)c(N)c(OC(C(F)(F)F)C(F)(F)F)c3)[C@@H]2O)no1` belongs 510 nM.
Still for that read-out and setting: then `COC[C@@H](Oc1cc(C[C@@H]2CS(=O)(=O)C[C@H](NCc3cccc(C(C)(C)C)c3)[C@H]2O)cc(F)c1N)C(F)(F)F`, with 250 nM.
Take `CC(C)(C)c1cccc(CN[C@H]2CS(=O)(=O)C[C@@H](Cc3ccc(N)c(F)c3)[C@@H]2O)c1`: the IC50 was found to be 2520 nM.
Still for that read-out and setting: then `CCc1cc(C[C@@H]2CS(=O)(=O)C[C@H](NCc3cccc(C(C)(C)C)c3)[C@H]2O)cc(F)c1NC(C)=O`, with 2300 nM.
As for `CC(C)(C)c1cccc(CN[C@H]2CS(=O)(=O)C[C@@H](Cc3cc(F)c(N)c(Br)c3)[C@@H]2O)c1`, the IC50 came out at 340 nM.

For a further data set, the target named is Cytochrome P450 3A4 (Homo sapiens, UniProt P08684). As to the kind of experiment: Inhibition of CYP3A4.
Sequence of Cytochrome P450 3A4 (P08684 whole entry): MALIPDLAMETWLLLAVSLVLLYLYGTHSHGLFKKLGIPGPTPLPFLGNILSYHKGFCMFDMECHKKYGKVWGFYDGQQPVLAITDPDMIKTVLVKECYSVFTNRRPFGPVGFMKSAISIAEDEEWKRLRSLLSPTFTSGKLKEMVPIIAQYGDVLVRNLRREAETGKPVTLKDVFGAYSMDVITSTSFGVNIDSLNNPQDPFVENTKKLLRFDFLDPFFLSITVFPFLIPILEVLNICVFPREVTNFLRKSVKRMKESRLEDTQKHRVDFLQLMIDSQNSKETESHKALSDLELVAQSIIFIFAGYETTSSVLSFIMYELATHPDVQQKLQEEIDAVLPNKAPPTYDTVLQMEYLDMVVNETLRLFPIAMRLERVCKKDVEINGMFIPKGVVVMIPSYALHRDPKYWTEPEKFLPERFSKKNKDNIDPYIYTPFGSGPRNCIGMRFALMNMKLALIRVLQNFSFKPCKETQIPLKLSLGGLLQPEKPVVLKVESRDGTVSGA
Conditions: not given
The class given is ADME.
For the compound `CC(C)(C)Cc1cc(CN[C@H]2CS(=O)(=O)C[C@@H](Cc3cc(F)c(N)c(OC(C(F)(F)F)C(F)(F)F)c3)[C@@H]2O)no1`, the IC50 was 400 nM.

The subject of another data set is MDR1 (human). The data set can be described thus: Efflux ratio of permeability from basolateral to apical over apical to basolateral side of MDCK cells expressing human MDR1 at 5 uM after 2 hrs by LC/MS analysis. The class given is ADME, cell-based, Canis lupus familiaris. Particulars: dog. An outline of the steps:
as §3
As to `CC(C)(C)c1cccc(CN[C@H]2CS(=O)(=O)C[C@@H](Cc3cc(F)c(N)c(OCC(F)F)c3)[C@@H]2O)c1`, the efflux ratio (as a rule, the permeability from basolateral to apical divided by that in the opposite direction, in the common usage) at 2 h, 5 µM stood at 10.
The same measure, in the same setting: then `CCOc1cc(C[C@@H]2CS(=O)(=O)C[C@H](NCc3cccc(C(C)(C)C)c3)[C@H]2O)cc(F)c1N`, with 3.
With `CCCOc1cc(C[C@@H]2CS(=O)(=O)C[C@H](NCc3cccc(C(C)(C)C)c3)[C@H]2O)ccc1N`, the efflux ratio at 2 h, 5 µM came out at 2.
Regarding `CC(C)(C)Cc1cc(CN[C@H]2CS(=O)(=O)C[C@@H](Cc3cc(F)c(N)c(OC(C(F)(F)F)C(F)(F)F)c3)[C@@H]2O)no1`, the efflux ratio at 2 h, 5 µM amounted to 8.
As for `CC(C)(C)c1cccc(CN[C@H]2CS(=O)(=O)C[C@@H](Cc3ccc(N)c(F)c3)[C@@H]2O)c1`, the efflux ratio at 2 h, 5 µM was 1.
Consider `CCc1cc(C[C@@H]2CS(=O)(=O)C[C@H](NCc3cccc(C(C)(C)C)c3)[C@H]2O)cc(F)c1NC(C)=O`, for which the efflux ratio at 2 h, 5 µM was 41.
Take `CC(C)(C)c1cccc(CN[C@H]2CS(=O)(=O)C[C@@H](Cc3cc(F)c(N)c(Br)c3)[C@@H]2O)c1`: the efflux ratio at 2 h, 5 µM was found to be 2.

System in the next data set: not listed separately
As to the kind of experiment: Drug uptake in APP51/16 transgenic mouse blood at 180 umol/kg, po measured 4 hrs post dosing by LC/MS/MS analysis. The class given is ADME, organism-based. The conditions noted are these: read-out: Drug uptake. An outline of the steps: as §2
For the compound `CC(C)(C)c1cccc(CN[C@H]2CS(=O)(=O)C[C@@H](Cc3cc(F)c(N)c(OCC(F)F)c3)[C@@H]2O)c1`, the concentration at 4 h worked out at 12.2 µM.
The same measure, in the same setting: to `CCOc1cc(C[C@@H]2CS(=O)(=O)C[C@H](NCc3cccc(C(C)(C)C)c3)[C@H]2O)cc(F)c1N` belongs 9 µM; to `COC[C@@H](Oc1cc(C[C@@H]2CS(=O)(=O)C[C@H](NCc3cccc(C(C)(C)C)c3)[C@H]2O)cc(F)c1N)C(F)(F)F`, 7.3 µM.

The target in another data set is Beta-secretase 1 (Homo sapiens, UniProt P56817).
Sequence of Beta-secretase 1 (P56817 whole entry): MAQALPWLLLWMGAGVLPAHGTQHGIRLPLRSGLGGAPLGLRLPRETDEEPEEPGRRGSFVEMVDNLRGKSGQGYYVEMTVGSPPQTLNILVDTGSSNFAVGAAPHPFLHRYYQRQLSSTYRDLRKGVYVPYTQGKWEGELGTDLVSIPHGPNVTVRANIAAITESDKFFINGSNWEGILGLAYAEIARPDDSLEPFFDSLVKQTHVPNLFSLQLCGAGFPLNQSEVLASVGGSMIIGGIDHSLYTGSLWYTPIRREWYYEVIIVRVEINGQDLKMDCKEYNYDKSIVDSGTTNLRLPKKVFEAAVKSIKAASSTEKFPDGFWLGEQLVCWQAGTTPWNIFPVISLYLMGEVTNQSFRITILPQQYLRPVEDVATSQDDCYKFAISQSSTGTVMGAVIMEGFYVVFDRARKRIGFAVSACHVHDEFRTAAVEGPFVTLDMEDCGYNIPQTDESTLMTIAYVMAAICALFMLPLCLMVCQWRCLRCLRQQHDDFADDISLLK
Conditions: not given
The compound `CC(C)(C)c1cccc(CN[C@H]2CS(=O)(=O)C[C@@H](Cc3cc(F)c(N)c(OCC(F)F)c3)[C@@H]2O)c1` returned an IC50 of 6 nM.
`CCOc1cc(C[C@@H]2CS(=O)(=O)C[C@H](NCc3cccc(C(C)(C)C)c3)[C@H]2O)cc(F)c1N` gave an IC50 of 24 nM.
`CCCOc1cc(C[C@@H]2CS(=O)(=O)C[C@H](NCc3cccc(C(C)(C)C)c3)[C@H]2O)ccc1N` displayed an IC50 of 45 nM.
On the same count and under the same terms, then `CC(C)(C)Cc1cc(CN[C@H]2CS(=O)(=O)C[C@@H](Cc3cc(F)c(N)c(OC(C(F)(F)F)C(F)(F)F)c3)[C@@H]2O)no1`, with 7 nM; and `CC(C)(C)c1cccc(CN[C@H]2CS(=O)(=O)C[C@@H](Cc3ccc(N)c(F)c3)[C@@H]2O)c1`, with 350 nM; and `CCc1cc(C[C@@H]2CS(=O)(=O)C[C@H](NCc3cccc(C(C)(C)C)c3)[C@H]2O)cc(F)c1NC(C)=O`, with 8 nM.
Still for that read-out and setting: to `CC(C)(C)c1cccc(CN[C@H]2CS(=O)(=O)C[C@@H](Cc3cc(F)c(N)c(Br)c3)[C@@H]2O)c1` belongs 55 nM.
